12 compounds from PubChem BioAssay can be followed below.

Activity calls are given as the source filed them.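 The calls were made as follows, unless noted: active = inhibition at or above 50% at 10 µM; inactive = inhibition below 50%.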

Test [1] is described as follows: inhibitors of TNFa-induced NFkB p65 translocation, primary screen, imaging, HUVEC, MLSMR starter and 10KST1 sets (AID 438;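 active = inhibition above 20% together with a positive visual image hit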;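 also: compound added about 3h40 before a 20 min TNFalpha stimulation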;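 as to inhibition: signal is the nuclear over cytoplasmic p65 intensity ratio per well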). To be noted: HUVEC TNFa-induced p65 nuclear translocation; cell count: measured here: nuclei count (cytotoxicity indicator), at 2.08 µM; inhibition: at 2 µM, stronger effect = higher value, 0% TNFa-plus-vehicle, 100% no-TNFa wells.
Test [2] is described as follows: reduction of polyQ htt aggregates in cells – imaging, exon1htt(103Q)mCFP cells, high-content imaging, primary screen (AID 483;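 active = visual image review flags a hit and inhibition of aggregation exceeds 20%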;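 also: compound exposure lasted 3 days before fixation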;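 as to nuclei count: percent of the per-plate median nuclei count of sample wells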). To be noted: exon1htt(103Q)mCFP cell line, aggregate imaging, at 2 µM; inhibition of aggregation: stronger effect = higher value; nuclei count: measured here: cell count, toxicity.
Test [3] can be described thus: endothelial E-selectin expression blockers – imaging, HUVEC, immunofluorescence, MLSMR starter and 10KST1 sets, primary screen (AID 487;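 active = visually confirmed hit in the image check and inhibition above 20%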;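 as to inhibition: signal is fraction of cell area covered by stained E-selectin grains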;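 as to nuclei count: 100% = median nuclei count of all wells on the same plate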). To be noted: HUVEC TNFalpha-induced E-selectin immunofluorescence imaging, at 2 µM; inhibition: stronger effect = higher value; nuclei count: measured here: cell number, toxicity.
For test [4], the target named is Voltage-gated potassium channel subunit beta-2 (Rattus norvegicus) (UniProt P62483). The experiment in a line: inhibitors of rat Kvbeta2 reductase activity – biochemical, NADPH fluorescence, primary screen (AID 622;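 active = fluorescence slope higher than the sample average by over 3 SD, cut at about -0.22 in these data, passing the limit was not always enough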;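 also: slope of raw intensity against log time taken from 70 to 1610 s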). To be noted: recombinant KvBeta, 4-cyanobenzaldehyde reduction, at 10 µM, stronger effect = higher value.
For test [5] the target is unchanged. Nature of the test: enhancers of rat Kvbeta2 NADPH turnover – biochemical, NADPH fluorescence, primary screen (AID 623;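 active = NADPH fluorescence slope more negative than the mean of all samples by about 3 SD, 99.7% confidence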;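 also: fluorescence intensity change per second fitted from 20 to 320 s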). To be noted: Recombinant KvBeta, NADPH fluorescence decrease slope, 10 min; at 10 µM; stronger effect = lower value.
The target of test [6] is Alpha-2C adrenergic receptor (Homo sapiens) (UniProt P18825). Nature of the test: compounds altering alpha2C-coupled GIRK flux – cell-based, HEK293 alpha2C/GIRK1/2, thallium flux, primary screen (AID 624;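 active = fluorescence slope after compound addition differing from the mean of all screened samples at 99.7% confidence, in either direction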;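 also: slope of fluorescence ratio to pre-addition baseline per second over 15 to 24 s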). To be noted: thallium flux BTC fluorescence, at 10 µM, actives lie on both sides.
Test [7] is described as follows: inhibitors of larval lipid processing in zebrafish, primary screen, whole organism, PED6 fluorescence, gall bladder and intestine (AID 686;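 active = a full or partial loss of lipid-probe fluorescence in the fish gall bladder, intestine or both, judged by eye; inactive = no fluorescence loss, or compound toxic to the fish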;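 also: larvae 5 to 7 days old with five fish per well; signal comes from phospholipase A2 cleavage of quenched PED6 carried via bile; overnight exposure to compound and PED6 before scoring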). To be noted: Zebrafish larvae PED6 lipid processing, fluorescence scoring; screened at 20 µM (by protocol). The method, boiled down:
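System: live zebrafish larvae aged 5-7 days, whole organism; measure: graded gall bladder and intestinal fluorescence inhibition per well; incubation: overnight exposure; reagent: ingested quenched lipid PED6 at 100 nM; signal: By-eye fluorescence microscopy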

The nature of test [8]: blockers of RIG-like receptor reporter activation – cell-based, Sendai virus stimulus, luciferase, 10K MLSCN set, TLR/RLR signaling modifier project, primary screen (AID 602276).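 Also: firefly luciferase from ISG56 promoter only with Renilla not read in this screen; 0% = Sendai virus plus DMSO and 100% = medium plus DMSO without virus.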 To be noted: HEK293 RL24 IRF3 luciferase reporter, at 10 µM, stronger effect = higher value. In general terms: Reporter assays use an easily measured gene product as a stand-in for the process of interest.
Test [9] is described as follows: TLR3 IRF3 reporter activation blockers – cell-based, poly I:C stimulus, luciferase, 10K MLSCN set, primary screen (AID 602277;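 active = inhibition of the reporter signal at or above 50%; inactive = inhibition below 50%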). To be noted: HEK293-TLR3 RL24 IRF3 luciferase reporter, at 10 µM, stronger effect = higher value.

Chain of Voltage-gated potassium channel subunit beta-2 (Rattus norvegicus) (P62483 whole entry, looked up): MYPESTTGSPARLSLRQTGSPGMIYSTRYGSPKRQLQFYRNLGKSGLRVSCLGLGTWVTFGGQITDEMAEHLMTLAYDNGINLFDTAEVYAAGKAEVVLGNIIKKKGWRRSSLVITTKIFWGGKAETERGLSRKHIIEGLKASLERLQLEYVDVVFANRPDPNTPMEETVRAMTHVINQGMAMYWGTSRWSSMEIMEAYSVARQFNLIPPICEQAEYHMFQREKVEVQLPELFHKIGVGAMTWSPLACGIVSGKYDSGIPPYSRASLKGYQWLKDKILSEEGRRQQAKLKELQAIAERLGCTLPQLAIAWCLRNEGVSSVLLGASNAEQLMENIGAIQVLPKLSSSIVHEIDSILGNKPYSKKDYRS
Chain of Alpha-2C adrenergic receptor (Homo sapiens) (P18825 whole entry, looked up): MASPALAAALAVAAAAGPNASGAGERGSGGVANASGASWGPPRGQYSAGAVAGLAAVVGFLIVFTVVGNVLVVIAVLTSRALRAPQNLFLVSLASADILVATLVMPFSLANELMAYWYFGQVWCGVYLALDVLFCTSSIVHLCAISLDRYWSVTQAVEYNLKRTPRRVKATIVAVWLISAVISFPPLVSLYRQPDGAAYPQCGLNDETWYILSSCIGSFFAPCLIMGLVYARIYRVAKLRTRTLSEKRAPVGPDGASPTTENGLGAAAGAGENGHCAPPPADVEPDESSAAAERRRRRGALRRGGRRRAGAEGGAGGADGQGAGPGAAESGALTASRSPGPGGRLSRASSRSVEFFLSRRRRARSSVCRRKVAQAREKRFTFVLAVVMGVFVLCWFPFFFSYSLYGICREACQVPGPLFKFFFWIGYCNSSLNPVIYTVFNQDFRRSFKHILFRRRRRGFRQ

As to `CC(C)(C)n1ncc2c(=O)n(CC(=O)NCc3ccccc3)cnc21`, the cell count in test [1] is 615. Further, the inhibition is 2.4% (inactive) in test [1], -117% (inactive) in [3], -28.3% (inactive) in [8] and 69.7% (active) in [9]. In addition, the inhibition of aggregation in test [2] was 0.5% (inactive). Besides, the nuclei count in test [2] turned out to be 82.4%; in test [3], 104%. Also, the fluorescence slope in [4] is -0.296 (inactive). Further, the NADPH fluorescence slope in [5] is -1.3e-05 (inactive). Besides, in test [6], the slope is 0.00536 (inactive). The compound was called inactive in test [7].

`CCC(c1nnc(SCC(=O)Nc2ccc(C(=O)Nc3ccccc3OC)cc2)o1)N(C)C` (centres undefined): the cell count in [1] amounted to 464. Moreover, the inhibition in test [1] was 2.9% (inactive); in test [3] it was -70.6% (inactive); in test [8] it was -5.51% (inactive); in test [9] it was 98.3% (active). Moreover, in test [2], the inhibition of aggregation is -11.7% (inactive). Further, the nuclei count in test [2] was 102%; in [3], 90.3%. In addition, in test [4], the fluorescence slope was -0.442 (inactive). For the same compound, in test [5], the NADPH fluorescence slope is -7.1e-06 (inactive). The slope in [6] is 0.00416 (inactive). The result in [7] was inactive.

For the compound `c1n[nH]c(SCCCCSc2ncn[nH]2)n1`, in test [1], the cell count turned out to be 512. The inhibition in test [1] was -30.6% (inactive); in test [3], 24% (inactive); in test [8] it was 15.9% (inactive); in test [9], 13% (inactive). Moreover, in test [2], the inhibition of aggregation was -15.1% (inactive). Moreover, the results for the nuclei count in test [2] and in test [3] were 108% and 113%, respectively. In addition, the fluorescence slope in [4] was -0.452 (inactive). Further, in [5], the NADPH fluorescence slope was -7e-05 (inactive). For the same compound, the slope in test [6] is 0.00417 (inactive). Moreover, the outcome in test [7] was inactive.

For `CCCc1cc(=O)oc2cc(C)cc(OC(=O)c3ccco3)c12`, the cell count in test [1] was 298. Moreover, the inhibition in [1] is -9% (inactive); in test [3], -170% (inactive); in test [8], -12.5% (inactive); in test [9], -18.4% (inactive). The inhibition of aggregation in [2] was 14.4% (inactive). Besides, the nuclei count in [2] stood at 86%; in test [3], 108%. The fluorescence slope in test [4] was -0.399 (inactive). The NADPH fluorescence slope in test [5] was -3.5e-05 (inactive). In [6], the slope is 0.00456 (inactive). Also, the outcome in test [7] was inactive.

In the case of `COc1ccccc1OCc1nc2ccccc2[nH]1`, in [1], the cell count was found to be 391. The inhibition in test [1] was 1.3% (inactive); in test [3] it was 29.8% (inactive); in [8], -14.3% (inactive); in [9] it was -80.7% (inactive). Also, the inhibition of aggregation in test [2] is 19.9% (inactive). For the same compound, the nuclei count in [2] turned out to be 101%; in test [3], 86.3%. Moreover, in test [4], the fluorescence slope is -0.444 (inactive). Further, the NADPH fluorescence slope in [5] was -7e-05 (inactive). Further, the slope in [6] was 0.0055 (inactive). Further, the compound was classed as inactive in [7].

In the case of `CC(=O)NCCc1ccc(S(=O)(=O)NCc2ccc3c(c2)OCO3)cc1`, in test [1], the cell count amounted to 587. The inhibition in test [1] was -12.3% (inactive); in test [3], 35.7% (inactive); in test [8], 4.45% (inactive); in [9] it was 2.38% (inactive). Also, in [2], the inhibition of aggregation is -24.8% (inactive). In addition, the nuclei count was determined as 89.5% in test [2] and 82.1% in test [3]. Moreover, in [4], the fluorescence slope was -0.356 (inactive). For the same compound, the NADPH fluorescence slope in test [5] was -4.4e-05 (inactive). Also, the slope in [6] was 0.00549 (inactive). The compound was called inactive in test [7].

`O=C(CSc1n[nH]c(=O)[nH]c1=O)c1ccccc1`: the cell count in test [1] was found to be 486. Moreover, the inhibition in test [1] is -5.6% (inactive); in [3], -33.2% (inactive); in [8], 1.37% (inactive); in test [9], 0.379% (inactive). Besides, the inhibition of aggregation in test [2] was 6.7% (inactive). Moreover, the figures for the nuclei count in test [2] and in [3] were 82% and 99.8%, respectively. Also, the fluorescence slope in test [4] is -0.34 (inactive). Moreover, the NADPH fluorescence slope in test [5] is -4e-05 (inactive). Besides, the slope in [6] was 0.00685 (inactive). Moreover, the compound was classed as inactive in test [7].

Turning to `Cc1ccc2[nH]c3c(=O)n(CCCN4CCN(C)CC4)cnc3c2c1`, in [1], the cell count was 478. The inhibition in [1] is 1% (inactive); in test [3] it was -36.8% (inactive); in test [8], 1.24% (inactive); in test [9], 22.2% (inactive). Moreover, the inhibition of aggregation in [2] was -13.7% (inactive). The nuclei count stood at 105% in test [2] and 115% in test [3]. Further, in test [4], the fluorescence slope was -0.38 (inactive). The NADPH fluorescence slope in test [5] was -2.9e-05 (inactive). In test [6], the slope is 0.0053 (inactive). Further, the compound was classed as inactive in test [7].

For `CC12CCC(C(=O)N3CCN(C(=O)C45CCC(C)(C(=O)O4)C5(C)C)CC3)(OC1=O)C2(C)C`, in [1], the cell count was determined as 575. Further, the inhibition is -8.7% (inactive) in test [1], -42.4% (inactive) in [3], -54.1% (inactive) in test [8] and 99.3% (active) in test [9]. Moreover, the inhibition of aggregation in test [2] was -6.1% (inactive). In addition, the nuclei count in test [2] amounted to 108%; in test [3] it was 140%. Moreover, in test [4], the fluorescence slope is -0.391 (inactive). The NADPH fluorescence slope in [5] is -7.7e-05 (inactive). In test [6], the slope was 0.00544 (inactive). Besides, the call in test [7] was inactive.

Consider `CCCCCc1nnc(NC(=O)Cc2cccs2)s1`, for which the cell count in [1] is 325. The inhibition in test [1] is 3.8% (inactive); in test [3], -23.7% (inactive); in [8], 11.9% (inactive); in test [9] it was 1.2% (inactive). The inhibition of aggregation in test [2] is -1.3% (inactive). The nuclei count in test [2] worked out at 93.5%; in test [3], 95.6%. The fluorescence slope in test [4] is -0.412 (inactive). Besides, the NADPH fluorescence slope in [5] was -5.9e-05 (inactive). In addition, in [6], the slope was 0.00431 (inactive). The compound was called inactive in [7].

As to `Cc1cc(Br)c(S(=O)(=O)n2nnc3ccccc32)cc1C`, the cell count in test [1] was 608. The inhibition is -4.5% (inactive) in test [1], 29% (inactive) in test [3], 13.1% (inactive) in [8] and 12.1% (inactive) in [9]. In test [2], the inhibition of aggregation was 3.7% (inactive). Besides, the values for the nuclei count in [2] and in test [3] were 81.9% and 107%, respectively. Besides, in test [4], the fluorescence slope was -0.326 (inactive). Further, in test [5], the NADPH fluorescence slope was 2.1e-05 (inactive). Besides, the slope in test [6] is 0.00509 (inactive). Besides, the compound was classed as inactive in test [7].

Consider `Cc1ccc(NC(=O)CSc2nnc(-c3ccc(S(=O)(=O)N4CCOCC4)cc3)n2C)cc1`, for which the cell count in test [1] stood at 740. Also, the inhibition in test [1] is -0.2% (inactive); in [3] it was 9.3% (inactive); in [8] it was 4.24% (inactive); in test [9] it was 4.26% (inactive). In addition, the inhibition of aggregation in [2] was 0.9% (inactive). Also, the figures for the nuclei count in [2] and in test [3] were 87% and 111%, respectively. In addition, the fluorescence slope in test [4] is -0.384 (inactive). The NADPH fluorescence slope in [5] is -7.3e-05 (inactive). Also, in [6], the slope is 0.00534 (inactive). Further, the call in [7] was inactive.

The inhibition is the drop in the measured response relative to a control, in per cent.
